Data on 53 compounds can be found in PubChem BioAssay AID1656 (Sanford-Burnham Center for Chemical Genomics, 2009).

Screen size: about 240,000 compounds; about 950 (0.4%) were called active.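 The calls were made as follows: active = lipid droplet intensity inhibited by at least 50%, with more than 500 cells counted; inconclusive = wells with under 300 cells, treated as cytotoxic; inactive = the rest.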 Shown is part of a subset that was picked to be rich in actives.

The test in a line: oleate-induced lipid droplet accumulation in AML12 cells – imaging, high-throughput imaging, BODIPY stain, primary screen (AID 1656).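 As to cell count: cells counted across two imaged fields per well.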 As to conditions: AML12 mouse hepatocytes, oleate lipid droplets, at 6.5 µM; cell count: measured here: cell count, cytotoxicity flag; inhibition: stronger effect = higher value. The method, boiled down: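 System: AML12 hepatocytes (mouse). Probe or stimulus: oleic acid at 100 µM to induce lipid droplet formation. Times: overnight treatment with compound plus oleate. Detection: Image-based BODIPY and DAPI two-channel analysis. Evaluation: percent inhibition of filter-corrected integrated lipid droplet intensity per well.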
The inhibition is the drop in the measured response relative to a control, in per cent. `COc1ccc(C)cc1Nc1n[n+](-c2ccccc2)c(-c2cccc(Cl)c2Cl)s1`: the cell count was 778 cells and the inhibition was -4.7% (inactive).
Taken in the same sequence, the figures for `COc1ccc(C(CNC(=O)COc2ccccc2OC)N2CCCCC2)cc1` (stereo unspecified) were 697 cells and -15% (inactive).
On to `C(=N/Nc1cc(N2CCOCC2)nc(N2CCOCC2)n1)/c1ccccc1`, for which the cell count stood at 583 cells and the inhibition was 120% (active).
In the case of `O=C1CCC(C(=O)N2CCN(c3ccccc3Cl)CC2)CN1CC1CCCCC1` (stereo unspecified), the cell count turned out to be 746 cells and the inhibition is 0% (inactive).
Taken in the same sequence, the figures for `Cc1nc2cc(C(F)(F)F)ccc2n1CCNc1nc(-c2cc(Cl)c(N)c(Cl)c2)cs1` were 750 cells and 8.1% (inactive).
For the compound `COc1ccc(CCNC(=O)c2ccccc2OCc2ccccc2)cc1`, the cell count stood at 773 cells and the inhibition was -18.7% (inactive).
Taken in the same sequence, the figures for `CCC(C(=O)NC1CCCCC1)N(C(=O)c1snc(C(N)=O)c1N)c1ccc(OC)cc1OC` (stereo unspecified) were 820 cells and -0.1% (inactive).
Taken in the same sequence, the figures for `CC1CC(C)CN(CCOc2cccc3ccccc23)C1` (stereo unspecified) were 797 cells and -2.9% (inactive).
Taken in the same sequence, the figures for `COc1cccc(Cn2cc(/C=N/NC(=O)c3cc(O)cc(O)c3)c3ccccc32)c1` were 740 cells and -2.5% (inactive).
Regarding `CC(NC(=O)c1ccccc1C(=O)O)c1ccc(-n2ccnc2)cc1` (stereo unspecified), the cell count was determined as 807 cells and the inhibition was 2.2% (inactive).
As for `COc1ccc(-c2nonc2NC(=O)c2oc3ccc(F)cc3c2C)cc1OC`, the cell count amounted to 738 cells and the inhibition is 39.5% (inactive).
As to `COc1ccc(/C=C(/CC(=O)Nc2ccc(C)cc2)c2nc3ccccc3s2)cc1`, the cell count was 713 cells and the inhibition was -0.1% (inactive).
Taken in the same sequence, the figures for `COc1ccccc1CCNS(=O)(=O)c1cc2c3c(c1)C(C)C(=O)N3CCC2` (stereo unspecified) were 707 cells and -4% (inactive).
Taken in the same sequence, the figures for `Cn1c(=O)[nH]c(=O)c2c1nc(N1CCN(C(c3ccccc3)c3ccccc3)CC1)n2CCO` were 768 cells and 60.3% (active).
For the compound `Cc1ccc(C)c(S(=O)(=O)N2CCCOC2CNC(=O)C(=O)NC2CCCCC2)c1` (stereo unspecified), the cell count amounted to 690 cells and the inhibition was -1.2% (inactive).
In the case of `CN1CCN(CCNC(=O)Nc2ccccc2[N+](=O)[O-])CC1`, the cell count was 440 cells and the inhibition is 10.2% (inactive).
Taken in the same sequence, the figures for `O=C(Nc1ccc(F)cc1)c1ccc(S(=O)(=O)NCc2cccnc2)cc1` were 806 cells and -51.8% (inactive).
Taken in the same sequence, the figures for `CC1(C)CC(=O)C(N=Nc2c(F)cccc2F)=C(O)C1` were 713 cells and 8.6% (inactive).
Taken in the same sequence, the figures for `Cc1sc2nc(SCCO)n(-c3ccccc3)c(=O)c2c1C` were 835 cells and -15% (inactive).
As for `COc1ccc(CCNC(=O)CS(=O)(=O)Cc2nc(-c3ccc(C)cc3)oc2C)cc1OC`, the cell count amounted to 750 cells and the inhibition is 11.2% (inactive).
Taken in the same sequence, the figures for `COc1ccc(C(C(=O)NC(C)(C)C)N(Cc2ccc(F)cc2)C(=O)CCC(=O)Nc2cc(C)on2)cc1` (stereo unspecified) were 757 cells and 96.7% (active).
Taken in the same sequence, the figures for `Cc1cccnc1CC(C)NC(=O)c1cc(COc2cncc(Cl)c2)on1` (stereo unspecified) were 704 cells and 3.6% (inactive).
Taken in the same sequence, the figures for `COc1ccc(/C=C(/NC(=O)c2ccco2)C(=O)Nc2ccc(C(C)=O)cc2)cc1` were 829 cells and 8.8% (inactive).
On to `COc1ccc(C(=O)NC2CC(C)(C)Cc3c2cnn3-c2ccccc2C)o1` (stereo unspecified), for which the cell count was determined as 621 cells and the inhibition is -21% (inactive).
As for `O=C(CN1CCOCC1)Nc1ccccc1`, the cell count was found to be 743 cells and the inhibition was 1.4% (inactive).
Regarding `CC(C)(C)NS(=O)(=O)c1ccc(NC(=O)C2CCCO2)cc1` (stereo unspecified), the cell count came out at 829 cells and the inhibition is 2.6% (inactive).
Turning to `CN(C)c1ccc(Nc2c3c4c(cccc4n(C)c2=O)C(=O)c2ccccc2-3)cc1`, the cell count amounted to 681 cells and the inhibition was 75.9% (active).
Taken in the same sequence, the figures for `Cc1ccccc1OCC(=O)Nc1ccc(S(=O)(=O)N2CCOCC2)cc1` were 768 cells and -7.1% (inactive).
Taken in the same sequence, the figures for `CCCCNC(=O)c1cn(CC)c2cc(N3CCN(C(=O)c4ccco4)CC3)c(F)cc2c1=O` were 705 cells and -15.8% (inactive).
For the compound `CSc1ccccc1C(=O)NCc1ccccc1`, the cell count stood at 673 cells and the inhibition was 4% (inactive).
Taken in the same sequence, the figures for `COc1cc(/C=N/NC(=O)Nc2ccccc2)ccc1OCCOc1ccccc1C` were 674 cells and 94.6% (active).
Taken in the same sequence, the figures for `O=C(NC(=S)Nc1ccccc1N1CCCCC1)c1ccc(F)cc1` were 720 cells and 8.8% (inactive).
Taken in the same sequence, the figures for `CCN(CCCNC(=O)CSc1cc(=O)n(C)c2cc(Cl)ccc12)Cc1ccccc1` were 704 cells and 18.8% (inactive).
Take `CC1CCN(C(=S)NC(=O)c2ccccc2Br)CC1`: the cell count was 661 cells and the inhibition was -5.4% (inactive).
On to `Cc1ccc(N2C(=O)C(NC(=O)c3c(F)cccc3F)(C(F)(F)F)C3=C2CC(C)(C)CC3=O)cc1` (stereo unspecified), for which the cell count was determined as 635 cells and the inhibition was 63.8% (active).
Taken in the same sequence, the figures for `CCC1=Nc2cc(C(=O)NCCN3CCCC3)ccc2Sc2ccc(C)cc21` were 726 cells and 4.6% (inactive).
Consider `C/C(=N\NC(=O)COc1ccc(C)cc1[N+](=O)[O-])c1ccc2c(c1)OCCO2`, for which the cell count is 706 cells and the inhibition is -6.5% (inactive).
Taken in the same sequence, the figures for `CC(C)(COC(=O)Nc1ccccc1)COC(=O)Nc1ccccc1` were 842 cells and 2% (inactive).
Taken in the same sequence, the figures for `C=C(C)Cn1c(N2CCCC2)nc2c1c(=O)[nH]c(=O)n2C` were 632 cells and -2.2% (inactive).
Taken in the same sequence, the figures for `CC(C)=CCCC(C)CN1CCC(n2nccc2NC(=O)c2ccccc2)CC1` (stereo unspecified) were 722 cells and 2.9% (inactive).
For the compound `O=[N+]([O-])c1ccccc1N/N=C1\CCc2ccccc21`, the cell count was found to be 658 cells and the inhibition was 60.3% (active).
Taken in the same sequence, the figures for `CCC(C)(C)NC(=O)C(c1ccc(OC)cc1)N(C(=O)CCC(=O)Nc1cc(C)on1)c1ccc(OC)cc1OC` (stereo unspecified) were 774 cells and 2.5% (inactive).
Taken in the same sequence, the figures for `COc1ccc(CCNC(=O)COC(=O)/C=C/c2cccs2)cc1OC` were 727 cells and 2.8% (inactive).
Regarding `COc1ccc(CCNC(=O)CCCCCNC(=O)N2CCn3c2nc2ccccc23)cc1OC`, the cell count is 692 cells and the inhibition was 0.7% (inactive).
Taken in the same sequence, the figures for `CCOC(=O)c1cccc(NC(=O)CCc2nnc3ccc(N4CCOCC4)nn23)c1` were 652 cells and -5.8% (inactive).
Taken in the same sequence, the figures for `CCCN(CCC)c1ccc(C(O)c2nnc(-c3ccccc3)o2)cc1` (stereo unspecified) were 691 cells and 69.3% (active).
Taken in the same sequence, the figures for `CCn1c(SCc2cccc(C(=O)O)c2)nnc1-c1ccc(Cl)cc1` were 802 cells and 11.8% (inactive).
Turning to `O=[N+]([O-])c1cc(C(F)(F)F)ccc1NN=C1CCCC1`, the cell count turned out to be 631 cells and the inhibition is 1.6% (inactive).
With `CCCN(CCC)c1nc2c(C)cccn2c(=O)c1/C=C1/SC(=S)N(Cc2ccco2)C1=O`, the cell count is 775 cells and the inhibition was 57.5% (active).
Taken in the same sequence, the figures for `CCn1cc(CN2CCN(CC(C)(C)C)C(CCO)C2)c2ccccc21` (stereo unspecified) were 814 cells and 5.1% (inactive).
Taken in the same sequence, the figures for `COc1ccc(/C=N/NC(=O)c2ccccc2)cc1OS(=O)(=O)c1ccccc1` were 657 cells and -6% (inactive).
Taken in the same sequence, the figures for `Cc1ccc(Nc2ccc(C(N)=O)cc2[N+](=O)[O-])cc1` were 630 cells and -6.1% (inactive).
On to `CCOc1cc(NC(=O)Nc2ccccc2)c(OCC)cc1NC(=O)CC`, for which the cell count turned out to be 783 cells and the inhibition is 4.2% (inactive).
